Test results from ChEMBL document CHEMBL1629713, “Discovery of benzoylisoindolines as a novel class of potent, selective and orally active GlyT1 inhibitors” (Bioorg Med Chem Lett, 2010).
Converted amounts (≈) assume the structure as drawn.

Legend:
[1] = Terminal half life in rat at 5.7 mg/kg, po; assay type: ADME, organism-based; design: dose 5.7 mg/kg, route oral; details: in vivo, read-out: beta t1/2 (converted)
Outline: (§1)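 Single-dose rat PK with iv doses of 1.7, 2.0 or 2.2 mg/kg and po doses of 2, 5.7 or 6.8 mg/kg. CL, Vss, oral bioavailability, terminal half-life and brain/plasma ratio determined; values averaged from two independent experiments.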

[2] = Volume of distribution at steady state in rat at 1.7 mg/kg, iv; assay type: ADME, organism-based; design: dose 1.7 mg/kg, route intravenous; details: in vivo, read-out: Vdss; outline: as §1
[3] = Drug level in rat brain at 10 mg/kg after 3 hrs; assay type: ADME, organism-based; design: dose 10 mg/kg; details: read-out: Drug uptake
Outline: (§2)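 Rats dosed 10 mg/kg po, n = 6. Striatal extracellular fluid sampled for glycine over 3 h, expressed as maximal fold increase and fold increase at 3 h. Animals sacrificed at 3 h; plasma and brain drug levels measured at 3 h post dose.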

[4] = Ratio of drug level in brain to plasma in rat at 5.7 mg/kg, po; assay type: ADME, organism-based; design: dose 5.7 mg/kg, route oral; details: read-out: BPR
[5] = Oral bioavailability in rat at 5.7 mg/kg; assay type: ADME, organism-based; details: in vivo; outline: as §1
[6] = Clearance in rat at 1.7 mg/kg, iv; assay type: ADME, organism-based; design: dose 1.7 mg/kg, route intravenous; details: in vivo; outline: as §1
Rattus norvegicus [7] = test: […] in rat striatum assessed as increase of glycine at 10 mg/kg, po after 3 hrs relative to basal level; assay type: functional; outline: as §2
hERG (KCNH2) = hERG (KCNH2) (Homo sapiens, UniProt Q12809); test: Inhibition of human ERG at 10 uM by patch clamp assay
Chain of hERG (KCNH2) (Q12809 whole entry): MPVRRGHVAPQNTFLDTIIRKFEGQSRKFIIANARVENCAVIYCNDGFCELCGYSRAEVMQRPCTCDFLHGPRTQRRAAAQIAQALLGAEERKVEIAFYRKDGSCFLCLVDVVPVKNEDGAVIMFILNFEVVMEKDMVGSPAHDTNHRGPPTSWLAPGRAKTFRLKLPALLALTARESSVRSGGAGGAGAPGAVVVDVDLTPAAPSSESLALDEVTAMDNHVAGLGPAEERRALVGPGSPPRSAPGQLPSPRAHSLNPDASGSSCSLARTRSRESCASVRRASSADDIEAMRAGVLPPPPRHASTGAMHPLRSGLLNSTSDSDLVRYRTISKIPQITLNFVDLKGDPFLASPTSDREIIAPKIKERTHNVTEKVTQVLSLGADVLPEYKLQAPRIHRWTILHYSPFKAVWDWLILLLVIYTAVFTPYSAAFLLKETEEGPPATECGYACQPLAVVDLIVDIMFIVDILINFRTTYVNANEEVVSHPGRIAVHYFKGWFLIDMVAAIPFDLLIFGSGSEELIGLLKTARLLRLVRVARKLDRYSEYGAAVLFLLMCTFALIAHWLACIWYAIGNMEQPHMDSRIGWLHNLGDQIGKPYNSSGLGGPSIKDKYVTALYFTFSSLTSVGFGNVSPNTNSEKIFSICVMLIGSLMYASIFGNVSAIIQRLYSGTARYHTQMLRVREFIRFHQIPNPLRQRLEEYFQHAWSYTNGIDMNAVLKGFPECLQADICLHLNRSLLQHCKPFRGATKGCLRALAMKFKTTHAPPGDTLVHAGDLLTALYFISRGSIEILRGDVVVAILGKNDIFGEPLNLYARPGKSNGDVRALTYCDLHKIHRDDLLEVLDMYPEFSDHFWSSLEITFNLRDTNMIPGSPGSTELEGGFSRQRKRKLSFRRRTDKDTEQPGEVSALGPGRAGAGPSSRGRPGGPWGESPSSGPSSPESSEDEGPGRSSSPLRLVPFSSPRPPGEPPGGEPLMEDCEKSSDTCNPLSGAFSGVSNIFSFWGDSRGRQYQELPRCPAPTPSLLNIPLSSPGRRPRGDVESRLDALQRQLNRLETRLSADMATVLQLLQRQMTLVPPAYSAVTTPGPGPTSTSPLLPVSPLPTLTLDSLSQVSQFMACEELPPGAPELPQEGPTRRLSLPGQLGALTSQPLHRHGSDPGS
Outline: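 hERG block measured by patch clamp at 10 µM; values averaged from at least two independent experiments.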

Rattus norvegicus [8] = test: […] in rat striatum assessed as increase of glycine level at 10 mg/kg, po relative to basal level; assay type: functional; outline: as §2
Mus musculus = test: Antipsychotic activity in po dosed mouse assessed as inhibition of L-687414-induced hyperlocomotion after 60 mins; assay type: functional; details: 1 h, read-out: ID50 (the source's name)
Outline: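 Mice given compound orally, n = 8 per group; hyperlocomotion induced by L-687,414. Horizontal activity counts recorded over a 60-min period and reported as group means. ID50 (mg/kg) derived from dose-dependent inhibition of the L-687,414-induced response.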

[9] = biological target: T1, Sodium- and chloride-dependent glycine transporter 2 (Homo sapiens, UniProt Q9Y345); test: Inhibition of human GlyT2 expressed in CHO cells assessed as inhibition of [3H]glycine uptake by liquid scintillation counting; assay type: cell-based
T1 sequence (Q9Y345 whole entry): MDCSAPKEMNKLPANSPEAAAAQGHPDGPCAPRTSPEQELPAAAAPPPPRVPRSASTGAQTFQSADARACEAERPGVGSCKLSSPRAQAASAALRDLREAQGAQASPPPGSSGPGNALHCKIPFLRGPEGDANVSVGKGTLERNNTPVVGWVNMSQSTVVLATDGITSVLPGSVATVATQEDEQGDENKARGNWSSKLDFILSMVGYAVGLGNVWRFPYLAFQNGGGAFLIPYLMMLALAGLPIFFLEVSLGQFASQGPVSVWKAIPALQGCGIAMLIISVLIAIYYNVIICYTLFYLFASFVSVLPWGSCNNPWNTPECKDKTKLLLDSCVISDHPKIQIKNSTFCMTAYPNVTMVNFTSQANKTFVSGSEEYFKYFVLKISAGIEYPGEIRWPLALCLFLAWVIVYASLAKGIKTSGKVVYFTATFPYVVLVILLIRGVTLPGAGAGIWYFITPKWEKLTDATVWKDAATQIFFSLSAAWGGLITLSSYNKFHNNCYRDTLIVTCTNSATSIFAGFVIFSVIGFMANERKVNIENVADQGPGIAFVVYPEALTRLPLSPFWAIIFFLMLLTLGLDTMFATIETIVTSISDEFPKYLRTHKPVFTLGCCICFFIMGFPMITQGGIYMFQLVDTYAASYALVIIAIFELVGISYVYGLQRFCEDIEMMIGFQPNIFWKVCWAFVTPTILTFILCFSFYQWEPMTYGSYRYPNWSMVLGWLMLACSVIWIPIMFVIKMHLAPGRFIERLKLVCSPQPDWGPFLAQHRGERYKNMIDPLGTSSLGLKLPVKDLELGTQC
Outline: (§3)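 [3H]-glycine uptake inhibition in cells transfected with human GlyT1 or human GlyT2 cDNA. EC50 values averaged from at least two independent experiments.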

[10] = Intrinsic clearance in rat liver microsomes assessed per mg of protein; assay type: ADME, Microsome
Outline: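 Intrinsic clearance measured in rat liver microsomes, expressed as µL/min/mg protein.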

[11] = Aqueous solubility of the compound by lyophilisate solubility assay; assay type: physicochemical; details: buffer
Outline: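 LYSA: compound in DMSO solution lyophilized, then dissolved in 0.05 M phosphate buffer pH 6.5, stirred 1 h and shaken 2 h; solubility in µg/ml.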

[12] = Drug level in rat plasma at 10 mg/kg after 3 hrs; assay type: ADME, organism-based; design: dose 10 mg/kg; outline: as §2
[13] = Permeability of the compound by PAMPA; assay type: ADME; details: read-out: permeability
Outline: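 PAMPA: permeation constant Pe (10^-6 cm/s) measured through artificial membranes.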

[14] = biological target: T2, Sodium- and chloride-dependent glycine transporter 1 (Homo sapiens, UniProt P48067); test: Inhibition of human GlyT1 expressed in CHO cells assessed as inhibition of [3H]glycine uptake by liquid scintillation counting; assay type: cell-based; outline: as §3
T2 sequence (P48067 whole entry): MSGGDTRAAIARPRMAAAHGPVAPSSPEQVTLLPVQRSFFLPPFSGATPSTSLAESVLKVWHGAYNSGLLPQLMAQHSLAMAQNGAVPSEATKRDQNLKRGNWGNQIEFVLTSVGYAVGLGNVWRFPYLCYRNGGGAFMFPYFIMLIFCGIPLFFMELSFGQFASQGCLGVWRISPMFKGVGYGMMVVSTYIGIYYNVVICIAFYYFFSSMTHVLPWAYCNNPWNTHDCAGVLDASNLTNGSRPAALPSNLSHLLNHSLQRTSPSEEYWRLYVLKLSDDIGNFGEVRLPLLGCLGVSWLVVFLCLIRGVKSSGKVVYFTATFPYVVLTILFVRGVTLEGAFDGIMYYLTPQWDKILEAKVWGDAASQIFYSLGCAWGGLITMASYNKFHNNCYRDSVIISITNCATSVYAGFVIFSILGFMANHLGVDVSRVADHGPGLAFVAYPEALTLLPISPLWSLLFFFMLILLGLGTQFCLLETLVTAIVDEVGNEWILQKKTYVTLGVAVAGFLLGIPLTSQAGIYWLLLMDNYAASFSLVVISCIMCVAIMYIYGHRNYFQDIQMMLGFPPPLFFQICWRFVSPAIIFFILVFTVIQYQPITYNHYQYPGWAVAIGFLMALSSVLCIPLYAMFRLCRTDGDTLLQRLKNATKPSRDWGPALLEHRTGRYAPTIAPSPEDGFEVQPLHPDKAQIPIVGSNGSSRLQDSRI

[15] = Ratio of drug level in brain to plasma in rat at 6.8 mg/kg, po; assay type: ADME, organism-based; design: dose 6.8 mg/kg, route oral; details: read-out: BPR
[16] = Clearance in rat at 2.2 mg/kg, iv; assay type: ADME, organism-based; design: dose 2.2 mg/kg, route intravenous; details: in vivo; outline: as §1
[17] = Volume of distribution at steady state in rat at 2.2 mg/kg, iv; assay type: ADME, organism-based; design: dose 2.2 mg/kg, route intravenous; details: in vivo, read-out: Vdss; outline: as §1
[18] = Terminal half life in rat at 6.8 mg/kg, po; assay type: ADME, organism-based; design: dose 6.8 mg/kg, route oral; details: in vivo, read-out: beta t1/2 (converted); outline: as §1
[19] = Oral bioavailability in rat at 6.8 mg/kg; assay type: ADME, organism-based; details: in vivo; outline: as §1
[20] = Oral bioavailability in rat at 2 mg/kg; assay type: ADME, organism-based; details: in vivo; outline: as §1
[21] = Volume of distribution at steady state in rat at 2 mg/kg, iv; assay type: ADME, organism-based; design: dose 2 mg/kg, route intravenous; details: in vivo, read-out: Vdss; outline: as §1
[22] = Terminal half life in rat at 2 mg/kg, po; assay type: ADME, organism-based; design: dose 2 mg/kg, route oral; details: in vivo, read-out: beta t1/2 (converted); outline: as §1
[23] = Ratio of drug level in brain to plasma in rat at 2 mg/kg, po; assay type: ADME, organism-based; design: dose 2 mg/kg, route oral; details: read-out: BPR
[24] = Clearance in rat at 2 mg/kg, iv; assay type: ADME, organism-based; design: dose 2 mg/kg, route intravenous; details: in vivo; outline: as §1

| concentration at 3 h [3] [ng/mL] | EC50 [9] [nM] | microsomal CLint [10] [µL/min/mg] | solubility [11] [µg/mL] | concentration at 3 h [12] [ng/mL] | Papp [13] [×10⁻⁶ cm/s] | EC50 [14] [nM] | Compound | fold change (FC) (Rattus norvegicus [7]) | inhibition at 10 µM (hERG (KCNH2)) [%] | fold change (FC) (Rattus norvegicus [8]) | ED50 (Mus musculus) [mg/kg] | other results |
| --- | --- | --- | --- | --- | --- | --- | --- | --- | --- | --- | --- | --- |
| 159 | > 30000 | 18.9 | 191 (≈ 431 µM) | 279 | 4.2 | 28 | CC(C)Oc1ccc(S(C)(=O)=O)cc1C(=O)N1Cc2ccc(C3CCOCC3)cc2C1 | 1.5 | 10 | 1.9 | 0.5 | half-life [1]: 1.6 h; Vd [2]: 2 L/kg; Kp [4]: 0.6; bioavailability [5]: 40%; clearance [6]: 22 mL/min/kg |
| 274 | > 30000 | 13.9 | 76 (≈ 153 µM) | 480 | 3.3 | 14 | C[C@H](Oc1ccc(S(C)(=O)=O)cc1C(=O)N1Cc2ccc(C3CCOCC3)cc2C1)C(F)(F)F | 2 | 23 | 2.1 | 0.5 | Kp [15]: 0.6; clearance [16]: 21 mL/min/kg; Vd [17]: 3.7 L/kg; half-life [18]: 3.2 h; bioavailability [19]: 65% |
| 500 | > 30000 | 1.9 | 280 (≈ 580 µM) | 2500 | 5 | 50 | C[C@H](Oc1ccc(S(C)(=O)=O)cc1C(=O)N1Cc2cc(C(F)(F)F)cnc2C1)C(F)(F)F | 1.8 | 12 | 1.8 | 0.4 | bioavailability [20]: 55%; Vd [21]: 1.4 L/kg; half-life [22]: 6 h; Kp [23]: 0.2; clearance [24]: 1.7 mL/min/kg |
